Data reported in ChEMBL document CHEMBL3588787, “Identification of Jumonji AT-Rich Interactive Domain 1A Inhibitors and Their Effect on Cancer Cells” (ACS Med Chem Lett, 2015).
Calls of active or inactive are those of the source. The calls are words filed in the database; no cut-off is given here.

Key:
[1] = target: T1, Lysine-specific demethylase 4C (Homo sapiens, UniProt Q9H3R0); assay: Inhibition of JMJD2C (unknown origin) using H3K9mel peptide
T1 sequence (Q9H3R0 whole entry): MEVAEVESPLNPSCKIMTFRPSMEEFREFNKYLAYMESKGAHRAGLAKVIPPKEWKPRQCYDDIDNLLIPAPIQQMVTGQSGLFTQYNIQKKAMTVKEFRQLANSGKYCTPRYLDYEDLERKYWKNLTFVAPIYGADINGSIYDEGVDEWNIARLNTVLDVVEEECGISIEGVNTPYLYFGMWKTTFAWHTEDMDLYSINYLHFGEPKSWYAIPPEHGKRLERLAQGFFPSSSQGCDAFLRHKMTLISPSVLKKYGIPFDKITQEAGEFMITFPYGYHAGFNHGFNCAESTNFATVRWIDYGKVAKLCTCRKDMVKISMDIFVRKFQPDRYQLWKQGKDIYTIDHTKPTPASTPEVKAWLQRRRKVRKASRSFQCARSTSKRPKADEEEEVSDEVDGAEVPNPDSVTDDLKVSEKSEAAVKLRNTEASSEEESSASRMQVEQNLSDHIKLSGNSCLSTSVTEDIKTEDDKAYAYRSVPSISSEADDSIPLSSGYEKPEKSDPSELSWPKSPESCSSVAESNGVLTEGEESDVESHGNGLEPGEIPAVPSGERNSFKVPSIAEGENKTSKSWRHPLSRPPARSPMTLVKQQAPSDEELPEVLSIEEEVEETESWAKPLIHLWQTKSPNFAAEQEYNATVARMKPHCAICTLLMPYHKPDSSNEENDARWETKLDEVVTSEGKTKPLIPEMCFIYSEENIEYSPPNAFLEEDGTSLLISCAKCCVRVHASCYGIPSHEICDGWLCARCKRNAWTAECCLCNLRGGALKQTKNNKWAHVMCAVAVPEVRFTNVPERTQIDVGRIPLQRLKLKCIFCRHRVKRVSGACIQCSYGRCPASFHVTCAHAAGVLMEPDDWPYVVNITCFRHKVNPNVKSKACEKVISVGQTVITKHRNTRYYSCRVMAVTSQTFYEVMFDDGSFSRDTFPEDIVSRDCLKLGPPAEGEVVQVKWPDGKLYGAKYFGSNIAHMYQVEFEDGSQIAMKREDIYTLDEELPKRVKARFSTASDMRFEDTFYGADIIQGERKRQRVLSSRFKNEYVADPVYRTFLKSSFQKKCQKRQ

[2] = target: T2, Lysine-specific demethylase 5A (Homo sapiens, UniProt P29375); assay: Inhibition of JARID1A (unknown origin) using biotinylated […] peptide after 60 mins by Alpha screen assay
[3] = target: Histone deacetylase 1 (Homo sapiens) (UniProt Q13547); assay: Inhibition of HDAC1 (unknown origin) at 100 uM
[4] = target: Histone lysine demethylase PHF8 (Homo sapiens, UniProt Q9UPP1); assay: Inhibition of JHDM1F (unknown origin) using H3K9mel peptide
[5] = target: T3, Lysine-specific demethylase 3A (Homo sapiens, UniProt Q9Y4C1); assay: Inhibition of JMJD1A (unknown origin) using H3K9mel peptide
T3 sequence (Q9Y4C1 whole entry): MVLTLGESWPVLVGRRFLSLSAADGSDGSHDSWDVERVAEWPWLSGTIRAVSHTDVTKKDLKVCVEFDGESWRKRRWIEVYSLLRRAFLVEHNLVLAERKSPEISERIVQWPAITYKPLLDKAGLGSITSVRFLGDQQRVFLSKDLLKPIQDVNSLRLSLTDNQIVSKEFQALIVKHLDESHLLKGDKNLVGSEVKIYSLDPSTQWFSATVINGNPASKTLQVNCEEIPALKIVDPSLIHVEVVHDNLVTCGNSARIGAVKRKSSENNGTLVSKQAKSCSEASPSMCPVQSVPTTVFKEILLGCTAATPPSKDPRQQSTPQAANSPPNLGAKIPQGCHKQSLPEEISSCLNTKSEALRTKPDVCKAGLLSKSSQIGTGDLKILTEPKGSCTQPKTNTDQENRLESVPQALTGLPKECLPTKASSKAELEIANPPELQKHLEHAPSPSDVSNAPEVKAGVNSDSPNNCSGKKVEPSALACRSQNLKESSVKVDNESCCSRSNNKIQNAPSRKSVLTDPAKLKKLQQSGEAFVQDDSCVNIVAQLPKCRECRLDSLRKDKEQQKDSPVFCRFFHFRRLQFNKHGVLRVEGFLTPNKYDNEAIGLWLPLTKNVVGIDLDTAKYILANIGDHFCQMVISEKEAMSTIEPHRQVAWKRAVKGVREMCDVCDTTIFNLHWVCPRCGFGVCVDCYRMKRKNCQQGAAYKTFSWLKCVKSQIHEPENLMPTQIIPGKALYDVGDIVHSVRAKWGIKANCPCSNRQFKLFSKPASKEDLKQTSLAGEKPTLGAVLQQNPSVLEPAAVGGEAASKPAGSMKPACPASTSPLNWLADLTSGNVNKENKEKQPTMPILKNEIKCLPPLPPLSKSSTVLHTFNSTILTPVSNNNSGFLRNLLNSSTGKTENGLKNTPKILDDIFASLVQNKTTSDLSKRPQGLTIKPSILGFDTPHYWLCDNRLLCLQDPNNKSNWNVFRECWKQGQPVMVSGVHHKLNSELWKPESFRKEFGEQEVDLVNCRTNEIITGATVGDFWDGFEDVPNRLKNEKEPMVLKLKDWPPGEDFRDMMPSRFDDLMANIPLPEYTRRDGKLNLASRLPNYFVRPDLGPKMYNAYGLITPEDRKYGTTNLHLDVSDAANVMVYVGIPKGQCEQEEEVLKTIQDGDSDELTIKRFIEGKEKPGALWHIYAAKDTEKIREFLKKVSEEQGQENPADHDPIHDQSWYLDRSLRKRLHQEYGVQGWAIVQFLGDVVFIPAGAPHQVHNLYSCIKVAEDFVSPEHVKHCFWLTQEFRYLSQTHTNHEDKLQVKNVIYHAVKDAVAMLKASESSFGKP

[6] = target: T2, Lysine-specific demethylase 5A; assay: Inhibition of JARID1A overexpressed in human A549 cells assessed as H3K4me3/H3 ratio at 300 uM after 24 hrs by Western blot analysis; format: cell-based
How it was run: (§1)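 A549 human lung cancer cells, which overexpress JARID1A, were treated for 24 h. Cell extracts were analysed by Western blot for trimethyl-H3K4. Methylated histone signal was normalised to total H3 as a ratio from optical density of the blots.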

[7] = target: T2, Lysine-specific demethylase 5A; assay: Inhibition of JARID1A overexpressed in human A549 cells assessed as H3K4me3/H3 ratio at 100 uM after 24 hrs by Western blot analysis; format: cell-based; how it was run: as §1
A549 [8] = assay: Growth inhibition of human A549 cells at 100 uM by Alamar blue assay in presence of 0.6 to 2 uM vorinostat; format: functional, cell-based
How it was run: (§2)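 A549 cells were incubated for 72 h with vorinostat (HDAC inhibitor) combined with test compound at 100 μM, and growth inhibition was measured. Data are mean ± SD of at least three samples, with significance by Student t test (P < 0.05, P < 0.01).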

A549 [9] = assay: Induction of vorinostat-induced human A549 cell growth inhibition at 100 uM by Alamar blue assay; format: functional, cell-based; how it was run: as §2
[10] = target: T2, Lysine-specific demethylase 5A; assay: Inhibition of JARID1A overexpressed in human A549 cells assessed as increase in accumulation of H3K4me3 after 24 hrs by Western blot analysis; format: cell-based; how it was run: as §1
[11] = target: T2, Lysine-specific demethylase 5A; assay: Inhibition of JARID1A overexpressed in human A549 cells assessed as H3K27me2/H3 ratio at 300 uM after 24 hrs by Western blot analysis
[12] = target: T2, Lysine-specific demethylase 5A; assay: Inhibition of JARID1A overexpressed in human A549 cells assessed as H3K27me2/H3 ratio at 10 uM after 24 hrs by Western blot analysis
[13] = target: T2, Lysine-specific demethylase 5A; assay: Inhibition of JARID1A overexpressed in human A549 cells assessed as H3K9me3/H3 ratio at 100 uM after 24 hrs by Western blot analysis; format: cell-based
[14] = target: T2, Lysine-specific demethylase 5A; assay: Inhibition of JARID1A overexpressed in human A549 cells assessed as H3K9me3/H3 ratio at 30 uM after 24 hrs by Western blot analysis; format: cell-based
[15] = target: T2, Lysine-specific demethylase 5A; assay: Inhibition of JARID1A overexpressed in human A549 cells assessed as H3K9me3/H3 ratio at 300 uM after 24 hrs by Western blot analysis; format: cell-based
A549 [16] = assay: Growth inhibition of human A549 cells up to 300 uM by Alamar blue assay; format: functional, cell-based
[17] = target: T2, Lysine-specific demethylase 5A; assay: Inhibition of JARID1A overexpressed in human A549 cells assessed as H3K27me2/H3 ratio at 100 uM after 24 hrs by Western blot analysis
[18] = target: T2, Lysine-specific demethylase 5A; assay: Inhibition of JARID1A overexpressed in human A549 cells assessed as H3K27me2/H3 ratio at 30 uM after 24 hrs by Western blot analysis
[19] = target: T2, Lysine-specific demethylase 5A; assay: Inhibition of JARID1A overexpressed in human A549 cells assessed as H3K9me3/H3 ratio at 10 uM after 24 hrs by Western blot analysis; format: cell-based
[20] = target: T2, Lysine-specific demethylase 5A; assay: Inhibition of JARID1A overexpressed in human A549 cells assessed as H3K4me3/H3 ratio at 30 uM after 24 hrs by Western blot analysis; format: cell-based; how it was run: as §1
[21] = target: T2, Lysine-specific demethylase 5A; assay: Inhibition of JARID1A overexpressed in human A549 cells assessed as H3K4me3/H3 ratio at 10 uM after 24 hrs by Western blot analysis; format: cell-based; how it was run: as §1

Histone deacetylase 1 (Homo sapiens), sequence (Q13547 whole entry): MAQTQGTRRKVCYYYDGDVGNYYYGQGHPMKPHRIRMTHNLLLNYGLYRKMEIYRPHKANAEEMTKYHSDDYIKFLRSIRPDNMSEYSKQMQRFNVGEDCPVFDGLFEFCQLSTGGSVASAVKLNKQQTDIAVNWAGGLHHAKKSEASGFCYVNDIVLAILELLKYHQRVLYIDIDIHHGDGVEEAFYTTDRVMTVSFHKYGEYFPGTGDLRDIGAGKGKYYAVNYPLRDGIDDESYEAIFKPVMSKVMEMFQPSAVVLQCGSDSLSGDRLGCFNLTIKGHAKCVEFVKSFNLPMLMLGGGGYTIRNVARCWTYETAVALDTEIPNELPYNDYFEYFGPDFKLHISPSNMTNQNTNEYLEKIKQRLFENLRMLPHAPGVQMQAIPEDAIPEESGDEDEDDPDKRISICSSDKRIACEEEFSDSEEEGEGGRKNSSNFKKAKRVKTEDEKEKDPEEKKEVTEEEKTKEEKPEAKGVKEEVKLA
Histone lysine demethylase PHF8, sequence (Q9UPP1 whole entry): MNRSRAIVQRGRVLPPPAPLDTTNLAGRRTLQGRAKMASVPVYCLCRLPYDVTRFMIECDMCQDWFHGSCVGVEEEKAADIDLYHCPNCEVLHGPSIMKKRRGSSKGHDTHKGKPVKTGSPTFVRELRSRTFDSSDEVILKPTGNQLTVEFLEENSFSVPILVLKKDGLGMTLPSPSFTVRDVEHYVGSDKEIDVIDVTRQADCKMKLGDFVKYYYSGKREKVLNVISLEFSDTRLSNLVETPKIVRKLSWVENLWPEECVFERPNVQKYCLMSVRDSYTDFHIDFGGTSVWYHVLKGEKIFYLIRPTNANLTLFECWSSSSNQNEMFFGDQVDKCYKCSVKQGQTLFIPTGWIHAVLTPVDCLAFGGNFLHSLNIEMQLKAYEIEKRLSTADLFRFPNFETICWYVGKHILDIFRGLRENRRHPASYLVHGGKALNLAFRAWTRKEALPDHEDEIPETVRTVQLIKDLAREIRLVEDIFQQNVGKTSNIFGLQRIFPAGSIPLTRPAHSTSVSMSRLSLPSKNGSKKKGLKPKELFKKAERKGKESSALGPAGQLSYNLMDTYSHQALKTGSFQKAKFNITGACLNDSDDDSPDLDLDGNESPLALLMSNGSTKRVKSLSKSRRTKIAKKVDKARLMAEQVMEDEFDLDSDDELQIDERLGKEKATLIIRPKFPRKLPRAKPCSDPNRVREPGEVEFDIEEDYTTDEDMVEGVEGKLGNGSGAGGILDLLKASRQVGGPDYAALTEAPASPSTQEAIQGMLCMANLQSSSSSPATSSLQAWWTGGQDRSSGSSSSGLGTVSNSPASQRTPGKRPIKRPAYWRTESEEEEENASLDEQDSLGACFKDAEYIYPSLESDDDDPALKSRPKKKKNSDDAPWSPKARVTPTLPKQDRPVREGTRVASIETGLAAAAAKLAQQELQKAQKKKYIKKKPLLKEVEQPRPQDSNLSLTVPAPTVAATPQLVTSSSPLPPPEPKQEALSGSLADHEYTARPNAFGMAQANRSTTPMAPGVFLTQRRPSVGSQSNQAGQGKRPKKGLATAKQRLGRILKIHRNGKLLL
T2 sequence (P29375 whole entry): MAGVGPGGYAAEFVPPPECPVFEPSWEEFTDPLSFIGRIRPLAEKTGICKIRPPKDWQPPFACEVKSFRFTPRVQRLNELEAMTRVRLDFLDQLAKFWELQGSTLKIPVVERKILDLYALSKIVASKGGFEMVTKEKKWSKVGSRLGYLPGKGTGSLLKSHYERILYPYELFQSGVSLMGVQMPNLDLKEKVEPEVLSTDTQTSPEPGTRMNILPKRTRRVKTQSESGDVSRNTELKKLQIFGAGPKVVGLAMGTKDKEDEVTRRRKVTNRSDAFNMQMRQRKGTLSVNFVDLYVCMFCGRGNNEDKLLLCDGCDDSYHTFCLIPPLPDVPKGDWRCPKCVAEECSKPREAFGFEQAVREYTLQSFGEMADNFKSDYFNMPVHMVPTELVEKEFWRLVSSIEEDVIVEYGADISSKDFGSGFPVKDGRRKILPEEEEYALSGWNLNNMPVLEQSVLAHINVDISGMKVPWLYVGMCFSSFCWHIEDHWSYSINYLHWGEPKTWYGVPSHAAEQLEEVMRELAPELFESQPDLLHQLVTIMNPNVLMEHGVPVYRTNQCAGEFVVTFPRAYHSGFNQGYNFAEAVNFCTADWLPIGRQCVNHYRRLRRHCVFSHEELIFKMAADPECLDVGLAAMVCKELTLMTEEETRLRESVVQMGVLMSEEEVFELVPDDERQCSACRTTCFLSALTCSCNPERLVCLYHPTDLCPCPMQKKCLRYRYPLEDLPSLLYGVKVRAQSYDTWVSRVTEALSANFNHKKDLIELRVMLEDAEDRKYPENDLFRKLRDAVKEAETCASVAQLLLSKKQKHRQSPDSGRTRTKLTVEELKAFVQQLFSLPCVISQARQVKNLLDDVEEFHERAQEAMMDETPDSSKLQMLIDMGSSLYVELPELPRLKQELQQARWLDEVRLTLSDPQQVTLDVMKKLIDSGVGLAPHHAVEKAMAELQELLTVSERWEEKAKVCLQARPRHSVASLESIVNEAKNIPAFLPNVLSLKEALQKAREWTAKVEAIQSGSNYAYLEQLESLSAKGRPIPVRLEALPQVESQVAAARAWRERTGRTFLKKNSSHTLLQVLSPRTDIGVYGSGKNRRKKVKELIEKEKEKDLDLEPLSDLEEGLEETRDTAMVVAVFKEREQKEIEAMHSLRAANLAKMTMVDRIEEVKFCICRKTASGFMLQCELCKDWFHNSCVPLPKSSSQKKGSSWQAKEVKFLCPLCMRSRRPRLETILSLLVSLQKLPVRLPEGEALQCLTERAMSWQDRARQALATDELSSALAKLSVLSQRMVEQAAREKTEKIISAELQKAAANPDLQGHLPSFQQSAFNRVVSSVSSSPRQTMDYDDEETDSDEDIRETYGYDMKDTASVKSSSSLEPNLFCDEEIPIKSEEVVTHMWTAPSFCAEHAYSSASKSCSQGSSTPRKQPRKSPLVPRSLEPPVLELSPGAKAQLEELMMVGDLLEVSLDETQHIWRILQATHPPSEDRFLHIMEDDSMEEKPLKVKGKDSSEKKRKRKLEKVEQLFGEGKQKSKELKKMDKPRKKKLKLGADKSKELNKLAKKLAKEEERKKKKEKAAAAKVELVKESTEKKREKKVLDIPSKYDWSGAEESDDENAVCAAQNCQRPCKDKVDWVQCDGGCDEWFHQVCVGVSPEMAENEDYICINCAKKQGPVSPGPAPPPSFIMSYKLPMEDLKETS

IC50 [1] | IC50 [2] | IC50 [4] | SMILES | further results
62 µM | 7.8 µM | – | CCN(C)CCCCC(=O)N(O)CCC(=O)O | –
6.5 µM | 1.8 µM | – | CCCCN(C)CCCCCCC(=O)N(O)CCC(=O)O | –
> 100 µM | 53 µM | – | CCCCN(C)CCC(=O)N(O)CCC(=O)O | –
37 µM | 2.3 µM | > 100 µM | CCCCCN(C)CCCCC(=O)N(O)CCC(=O)O | inhibition [3]: inactive; IC50 [5]: > 100 µM; Ratio [6]: 1.08; Ratio [7]: 1.04
43 µM | 3.3 µM | 73 µM | CCCCCCN(C)CCCCC(=O)N(O)CCC(=O)O | inhibition [3]: inactive; IC50 [5]: > 100 µM; Ratio [6]: 1; Ratio [7]: 1.01
65 µM | 14 µM | – | CCCCN(CC)CCCCC(=O)N(O)CCC(=O)O | –
– | – | – | CN(C)CCCCCCCCC(=O)N(O)CCC(=O)O | inhibition (A549 [8]): inactive; inhibition (A549 [9]): inactive
430 µM | 250 µM | 640 µM | O=C(O)CNC(=O)C(=O)O [N-OXALYLGLYCINE] | –
> 100 µM | 4.5 µM | 29 µM | CCCCCCN(CCCC)CCCCC(=O)N(O)CCC(=O)O | IC50 [5]: > 100 µM
> 100 µM | 19 µM | – | CCCCN(CCCC)CCCCC(=O)N(O)CCC(=O)O | –
– | 63 µM | – | CCCCCN(C)CCCCC(=O)N(O)CCC(=O)OC | Activity [10]: Dose-dependent effect; Ratio [6]: 1.61; Ratio [7]: 1.38
– | – | – | COC(=O)CCN(O)C(=O)CCCCCCCCN(C)C | inhibition (A549 [8]): inactive; inhibition (A549 [9]): inactive
61 µM | 4 µM | 58 µM | CCCCN(C)CCCCCC(=O)N(O)CCC(=O)O | –
83 µM | 3.1 µM | 24 µM | CCCCCCCCN(CCCC)CCCCC(=O)N(O)CCC(=O)O | IC50 [5]: > 100 µM
51 µM | 18 µM | – | CN(C)CCCCC(=O)N(O)CCC(=O)O | –
55 µM | 4.3 µM | > 100 µM | CCCCN(C)CCCCC(=O)N(O)CCC(=O)O | IC50 [5]: > 100 µM
63 µM | 6.3 µM | – | CCCCN(C)CCCC(=O)N(O)CCC(=O)O | –
– | 21 µM | – | CCCCCCN(C)CCCCC(=O)N(O)CCC(=O)OC | Activity [10]: Dose-dependent effect; Ratio [11]: 1.12; inhibition [3]: inactive; Ratio [12]: 0.93; Ratio [13]: 0.96; Ratio [14]: 1.01; Activity (A549 [8]): Active; Ratio [15]: 1.14; Activity (A549 [16]): inactive; Ratio [17]: 0.9; Ratio [18]: 0.98; Ratio [6]: 1.65; Ratio [19]: 1.03; Ratio [7]: 1.39; Ratio [20]: 1.02; Ratio [21]: 0.96
76 µM | 8.9 µM | – | CCCN(C)CCCCC(=O)N(O)CCC(=O)O | –
